Experimental data reported in article PMC5065790 (Bioorganic & medicinal chemistry, 2016).

Assays:
[1] = Peptide crosslinking analysis; assay type: biochemical; settings: 0.1 mM peptide, 1 mM compound, 2 h 25°C, reducing SDS-PAGE
[2] = test system: HIV-1 PrGag in immature virus particles; assay: Virus crosslink analysis, immature HIV-1 particles; assay type: biochemical; settings: 1 mM compound, 1 h at 25°C
HIV-1 MA protein = HIV-1 MA protein (Human immunodeficiency virus type 1 group M subtype B, UniProt P12493); assay: HIV-1 MA crosslinking, dimer/monomer immunoblot; assay type: biochemical; settings: 30 µM MA, 50 µM compound
Outline: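 Purified HIV-1 MA at 30 µM in 25 mM sodium phosphate (pH 7.8) plus 50 mM NaCl, incubated 2 h at 25°C with or without 50 µM test compound. Dimer and monomer bands were then measured, and percentage MA crosslinking was derived from them.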

[3] = biological target: soluble guanylate cyclase; settings: read-out: IC50 concentrations; ref [8]–[9]; cited from earlier work
leukotriene synthesis = settings: read-out: IC50 concentrations; ref [8]–[9]; cited from earlier work
HIV-1 virus particles [4] = assay: Inactivation of luciferase-transducing HIV-1; assay type: cell-based; settings: 1 mM, virus treated 1 h at 37°C, HEK293T cells, 48 h
HIV-1 = settings: ref [21]–[3]; cited from earlier work
HIV-1 virus particles [5] = assay: Inactivation of GFP-transducing HIV-1; assay type: cell-based; settings: 1 mM, virus treated 1 h at 37°C, HEK293T cells, 48 h
HIV-1 MA-RNA binding = HIV-1 MA-RNA binding (Human immunodeficiency virus type 1 group M subtype B, UniProt P12493); assay: Fluorescence polarization; settings: screen of 50,000 compounds

Row | Structure (SMILES) | peptide dimer formation [1] | HIV-1 PrGag dimer band [2] | MA dimer formation (in words) (HIV-1 MA protein) | also measured
1 | O=C1C=CC(=O)N1CCCCCCN1C(=O)C=CC1=O [BMH, 1,6-bis-maleimidohexane, reference compound] | yielded dimers | a dimer band was observed |  | 
2 | COC1=C(Br)C(=O)c2ncccc2C1=O [Compound 102729, 7-bromo-6-methoxy-5,8-quinolinedione] |  | to lower extents | significant levels of dimer formation | 
3 | O=C1C(Nc2ccccc2)=CC(=O)c2ncccc21 [LY83583, 6-anilino-5,8-quinolinequinone] |  |  |  | IC50 [3]: 1000 to 2000 nM; IC50 (leukotriene synthesis): 1000 to 2000 nM
4 | O=C1C(Cl)=C(Cl)C(=O)c2ccccc21 [Compound 537, 2,3-dichloronaphthoquinone] | yielded dimers | showed the HIV-1 PrGag dimer band | efficiently formed dimers | 
5 | COC1=C(Cl)C(=O)c2ncccc2C1=O [Compound 81048, 7-chloro-6-methoxy-5,8-quinolinedione] |  |  | significant levels of dimer formation | 
6 | c1ccc(SSc2ccccn2)nc1 [Aldrithiol-2, 2,2'-dipyridyldisulfide] |  |  |  | virus infectivity level after treatment (luciferase, in words) (HIV-1 virus particles [4]): nearly mock-infection levels; concentrations that inactivate HIV-1 (HIV-1): 300 to 1000 µM; virus infection levels (GFP-positive cells, in words) (HIV-1 virus particles [5]): dramatically reduced virus infection levels
7 | O=C1C=CC(=O)c2cnccc21 [Compound 76882, 5,8-isoquinolinedione] |  |  | efficiently formed dimers | 
8 | O=C1C=CC(=O)N1CCN1C(=O)C=CC1=O [BMOE, bis-maleimidoethane] | yielded dimers |  |  | 
9 | O=C1C(Cl)=C(Cl)C(=O)c2ncccc21 [Compound 81047, 6,7-dichloro-5,8-quinolinedione] |  |  | efficiently formed dimers | inhibition of MA-RNA binding in library screen (in words) (HIV-1 MA-RNA binding): potently inhibited MA-RNA binding
